Laboratory results reported in ChEMBL document CHEMBL1137444, “Thiazole-diamides as potent gamma-secretase inhibitors” (Bioorg Med Chem Lett, 2007).

How the values were obtained:
[1] = target: Gamma-secretase; assay: Inhibition of gamma secretase C100Flag cleavaging activity in HeLa cell membranes assessed as M-amyloid beta-40 production by cell free assay; set-up: species or system Homo sapiens
Method in brief: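 IC50 taken as the geometric mean of at least two experiments, each run with six data points.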

[2] = target: Gamma-secretase; assay: Inhibition of gamma secretase activity in human H4 cells transfected with APP695 mutant assessed as beta amyloid(1-40) production by whole cell assay; assay type: cell-based
Method in brief: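 Cells were plated at about 30,000 per well and left to attach for about 6 h at 37 °C. They were then washed to clear secreted Aβ and given fresh medium containing compound for overnight incubation at 37 °C. Secreted Aβ in the harvested medium was measured by immunoassay. IC50 is the geometric mean of at least two experiments, six data points each.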

| IC50 [1] [nM] | IC50 [2] [nM] | Compound |
| --- | --- | --- |
| 33 | 31.6 | CCC[C@H](NC(=O)Cc1cc(F)cc(F)c1)C(=O)Nc1nc(C)c(C(C)NCC(C)C)s1 (stereo in doubt; 34b) |
| 6.2 | 0.3 | CCC[C@H](NC(=O)[C@@H](O)c1cc(F)cc(F)c1)C(=O)Nc1ncc(C(CC)CC)s1 |
| 30 | 12.9 | CCC[C@H](NC(=O)Cc1cc(F)cc(F)c1)C(=O)Nc1nc(C)c(CC)s1 |
| 15.9 | 10.1 | CCCNC(C)c1cnc(NC(=O)[C@H](CCC)NC(=O)Cc2cc(F)cc(F)c2)s1 (stereo partly specified) |
| 13 | 0.43 | CCC[C@H](NC(=O)[C@@H](O)C(C)(C)C)C(=O)Nc1ncc(C(C)CCCC(C)(C)OC)s1 (stereo partly specified) |
| 28.3 | 39.7 | CCC[C@H](NC(=O)Cc1cc(F)cc(F)c1)C(=O)Nc1nc(C)c(C(C)N(C)C)s1 (stereo partly specified) |
| 64.8 | 1.6 | CCC[C@H](NC(=O)Cc1cc(F)cc(F)c1)C(=O)Nc1ncc(C(C)CC(C)(C)C)s1 (stereo partly specified) |
| 155 | 42 | CCC[C@H](NC(=O)Cc1cc(F)cc(F)c1)C(=O)Nc1nc(C)c(C(C)NCC)s1 (stereo partly specified) |
| 6 | 2 | CCCCNC(C)c1cnc(NC(=O)[C@H](CCC)NC(=O)Cc2cc(F)cc(F)c2)s1 (stereo partly specified) |
| 10 | 0.14 | CCC[C@H](NC(=O)CCc1cc(F)cc(F)c1)C(=O)Nc1ncc(C(C)CCCC(C)(C)OC)s1 (stereo partly specified) |
| 94.9 | 37.3 | CCC[C@H](NC(=O)[C@@H](O)C(C)(C)C)C(=O)Nc1ncc(C(C)(C)O)s1 |
| 28.3 | 26.1 | CCC[C@H](NC(=O)Cc1cc(F)cc(F)c1)C(=O)Nc1nc(C)c(C(C)N2CCN(C)CC2)s1 (stereo partly specified) |
| 5.9 | 2 | CCC[C@H](NC(=O)Cc1cc(F)cc(F)c1)C(=O)Nc1nc(C)c(C(C)NCCC(C)(C)C)s1 (stereo partly specified) |
| 134 | 231 | CCC[C@H](NC(=O)Cc1cc(F)cc(F)c1)C(=O)Nc1ncc(C(C)NCC(C)(C)C)s1 (stereo partly specified) |
| 2.7 | 1.2 | CCC[C@H](NC(=O)Cc1cc(F)cc(F)c1)C(=O)Nc1ncc(C(C)NCCC(C)(C)C)s1 (stereo partly specified) |
| 3.1 | 2.5 | CCC[C@H](NC(=O)Cc1cc(F)cc(F)c1)C(=O)Nc1nc(C)c(C(C)NCC(C)C)s1 (stereo in doubt; 34a) |
| 45.1 | 20.1 | CCC[C@H](NC(=O)[C@@H](O)C(C)(C)C)C(=O)Nc1ncc(C(C)C)s1 |
| 2.8 | 2.2 | CCC[C@H](NC(=O)[C@@H](O)c1ccccc1)C(=O)Nc1ncc(C(O)(CC)CC)s1 |
| 7.1 | 3.7 | CCCCNC(C)c1sc(NC(=O)[C@H](CCC)NC(=O)Cc2cc(F)cc(F)c2)nc1C (stereo partly specified) |
| 141 | 183 | CCC[C@H](NC(=O)[C@H](O)c1ccccc1)C(=O)Nc1ncc(C(O)(CC)CC)s1 |
| 30 | 0.22 | COC(C)(C)CCCC(C)c1cnc(NC(=O)[C@H](C)NC(=O)CCc2cc(F)cc(F)c2)s1 (stereo partly specified) |
| 4 | 0.7 | CCC[C@H](NC(=O)Cc1cc(F)cc(F)c1)C(=O)Nc1ncc(C(C)N[C@H](C(=O)OC)C(C)C)s1 (stereo partly specified) |
| 10 | 4.5 | CCC[C@H](NC(=O)Cc1cc(F)cc(F)c1)C(=O)Nc1nc(C)c(C(C)NCC(F)(F)F)s1 (stereo partly specified) |
| 63.2 | 104 | CCC[C@H](NC(=O)Cc1cc(F)cc(F)c1)C(=O)Nc1ncc(CNCC)s1 |
| 3.8 | 2.4 | CCC[C@H](NC(=O)Cc1cc(F)cc(F)c1)C(=O)Nc1ncc(C(C)N2CCOCC2)s1 (stereo partly specified) |
| < 34.6 | 0.8 | CCCC(CCC)c1cnc(NC(=O)[C@H](CCC)NC(=O)Cc2cc(F)cc(F)c2)s1 |
| 30 | 12.7 | CCCCN(CC)Cc1cnc(NC(=O)[C@H](CCC)NC(=O)Cc2cc(F)cc(F)c2)s1 |

| IC50 [1] [nM] | IC50 [2] [nM] | Compound |
| --- | --- | --- |
| 2.6 | 1.2 | CCC[C@H](NC(=O)Cc1cc(F)cc(F)c1)C(=O)Nc1ncc(C(C)NCCC(C)C)s1 (stereo partly specified) |
| 9 | 0.3 | CCC[C@H](NC(=O)[C@@H](O)C(C)C)C(=O)Nc1ncc([C@@H](C)CCCC(C)(C)OC)s1 |
| 42.4 | 29.8 | CCC[C@H](NC(=O)Cc1cc(F)cc(F)c1)C(=O)Nc1ncc(C(C)NC(C)C)s1 (stereo partly specified) |
| 6 | 0.05 | CCC[C@H](NC(=O)CCc1cc(F)cc(F)c1)C(=O)Nc1ncc(C(C)CCCC(C)(C)O)s1 (stereo partly specified) |
| 141 | 94.1 | CCC[C@H](NC(=O)Cc1cc(F)cc(F)c1)C(=O)Nc1nc(C)c(C)s1 |
| 26.3 | 2.2 | CCC[C@H](NC(=O)Cc1cc(F)cc(F)c1)C(=O)Nc1ncc(C(CC)CC)s1 |
| 13.6 | 0.08 | CC[C@H](NC(=O)CCc1cc(F)cc(F)c1)C(=O)Nc1ncc(C(C)CCCC(C)(C)OC)s1 (stereo partly specified) |
| 30 | 12.7 | CCC[C@H](NC(=O)Cc1cc(F)cc(F)c1)C(=O)Nc1ncc(CN2CCOCC2)s1 |
| 5 | 2 | CCC[C@H](NC(=O)Cc1cc(F)cc(F)c1)C(=O)Nc1nc(C)c(C(C)NCCC(C)C)s1 (stereo partly specified) |
| 20 | 27.7 | CCC[C@H](NC(=O)Cc1cc(F)cc(F)c1)C(=O)Nc1nc(C)c(C(C)=O)s1 |
| 727 | 81.5 | CC[C@H](NC(=O)CCc1cc(F)cc(F)c1)C(=O)Nc1ncc([C@H](C)CCCC(C)(C)OC)s1 |
| 1 | 1.2 | CCC[C@H](NC(=O)Cc1cc(F)cc(F)c1)C(=O)Nc1ncc(C(O)(CC)CC)s1 |
| 9.9 | 1.14 | CCC[C@H](NC(=O)[C@@H](O)C(C)(C)C)C(=O)Nc1ncc([C@H](C)CCCC(C)(C)OC)s1 |
| 10 | 10.6 | CCC[C@H](NC(=O)Cc1cc(F)cc(F)c1)C(=O)Nc1ncc(C(C)N2CCCC2)s1 (stereo partly specified) |
| 4.2 | 4.2 | CCC[C@H](NC(=O)Cc1cc(F)cc(F)c1)C(=O)Nc1ncc(C(C)NCC(C)C)s1 (stereo partly specified) |
| 51.8 | 50.5 | CCC[C@H](NC(=O)Cc1cc(F)cc(F)c1)C(=O)Nc1nc(C)c(C(C)NC)s1 (stereo partly specified) |
| 200 | 93 | CCC[C@H](NC(=O)Cc1cc(F)cc(F)c1)C(=O)Nc1ncc(CN)s1 |
| 7.4 | 0.22 | CCC[C@H](NC(=O)[C@@H](O)C(C)(C)C)C(=O)Nc1ncc(C(C)CCCC(C)(C)O)s1 (stereo partly specified) |
| 10 | 0.11 | CCC[C@H](NC(=O)[C@@H](O)C(C)(C)C)C(=O)Nc1ncc([C@@H](C)CCCC(C)(C)OC)s1 |
| 9 | 7.49 | CCC[C@H](NC(=O)[C@@H](O)C(C)C)C(=O)Nc1ncc([C@H](C)CCCC(C)(C)OC)s1 |
| 30 | 5.1 | CCC[C@H](NC(=O)Cc1cc(F)cc(F)c1)C(=O)Nc1ncc(C(C)C)s1 |
| 30 | 0.1 | CC[C@H](NC(=O)CCc1cc(F)cc(F)c1)C(=O)Nc1ncc([C@@H](C)CCCC(C)(C)OC)s1 |
| 116 | 16.8 | CCC[C@H](NC(=O)C(=O)C(C)(C)C)C(=O)Nc1ncc(C(C)C)s1 |
| 3 | 1.4 | CCC[C@H](NC(=O)Cc1cc(F)cc(F)c1)C(=O)Nc1ncc(C(C)NCc2ccccc2)s1 (stereo partly specified) |
| 10 | 4.8 | CCC[C@H](NC(=O)Cc1cc(F)cc(F)c1)C(=O)Nc1nc(C)c(C(C)NCC(C)C)s1 (stereo in doubt; 34) |
| 5.9 | 0.3 | CCC[C@H](NC(=O)[C@@H](O)C(C)C)C(=O)Nc1ncc(C(C)CCCC(C)(C)OC)s1 (stereo partly specified) |
